# Screens from PubChem.
# Sampled rows, rich in hits. Any-hit rate of the full collection: about 1.4%.
# MT1-MMP act inh: MT1-MMP (human) activation inhibition; HT1080 RFP-PRO-GFP cells, GFP/RFP ratio fluorescence, overnight; percent of plate control window, DMSO zero; hit rate 0.061% among 360,000; GFP/RFP ratio change, % at 20 µM; P50281;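 active = GFP/RFP ratio change of at least 30% with cell ATP level not reduced by more than half and red fluorescence within 50% of control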
#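 Test system: HT1080 RFP-PRO-GFP cells; Benchmarks: DMSO and RFP-L50D-GFP cell wells; Timing: cells overnight before dosing, compound overnight, 37 °C, 5% CO2; Compound: one 20 µM compound dose with 1% DMSO; Read-out: GFP/RFP fluorescence ratio.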
# DDE Tn7 FP inh: DD(E)-Tn7 binding inhibition, primary FP screen | FP displacement of FITC-Tn7 peptide from fibrin DD(E); 0% = median of compound wells per plate | P02675 | inhibition, % at 8.3 µM | hit rate 0.13% among 370,000;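 active = inhibition above the mean of compounds falling within the control limits plus 3 SD of them, cut at about 14% in these data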;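 note: 0% = plate median of compound wells and 100% = 10 µM Aha-Tn7 peptide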
#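 Assay system: Human clot-derived fibrin DD(E) complex | Buffer or medium: Tris/NaCl/CaCl2 buffer, pH 7.8 | Repeats: One replicate per compound | Benchmarks: Aha-Tn7 high control | Measure: % inhibition scaled between sample-field median and high-control FP | Schedule: 10 min plus 3 h, room temperature | Signal: Fluorescence polarization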
# H9c2 TAG inh: reduces triacylglycerol accumulation in H9c2 cells. Nile Red lipid (TAG) fluorescence; cells loaded with 200 µM oleic acid. hit rate 0.66% among 230,000. inhibition, % at 12.5 µM;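 active = pattern-corrected inhibition of lipid staining of at least 50% with the nuclear-stain viability signal not falling by more than 50%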;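 note: 0% = DMSO wells and 100% = triacsin C control wells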
# Cardio protect: protects H9c2 cardiomyocytes from peroxide injury. H2O2 injury protection, ATPLite, 2 h. protection from H2O2 cell death, % at 20 µM. hit rate 0.63% among 360,000. AID 588492;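 active = compounds giving at least 50% protection of heart cells from peroxide-induced death in the single-dose screen, raw or plate-pattern-corrected value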;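 note: 0% = DMSO wells with peroxide and 100% = DMSO wells without peroxide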
# DAGLB inhibitor: diacylglycerol lipase beta (human) inhibition | Q8NCG7 | HEK293T DAGLB membrane lysate, EnzChek fluorogenic substrate | inhibition, % at 5.17 µM | hit rate 0.059% among 340,000; in the data active = inhibition above about 34%;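 note: 0% = enzyme with vehicle and 100% = wells lacking enzyme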
# Target sequence (Q8NCG7 whole entry, looked up): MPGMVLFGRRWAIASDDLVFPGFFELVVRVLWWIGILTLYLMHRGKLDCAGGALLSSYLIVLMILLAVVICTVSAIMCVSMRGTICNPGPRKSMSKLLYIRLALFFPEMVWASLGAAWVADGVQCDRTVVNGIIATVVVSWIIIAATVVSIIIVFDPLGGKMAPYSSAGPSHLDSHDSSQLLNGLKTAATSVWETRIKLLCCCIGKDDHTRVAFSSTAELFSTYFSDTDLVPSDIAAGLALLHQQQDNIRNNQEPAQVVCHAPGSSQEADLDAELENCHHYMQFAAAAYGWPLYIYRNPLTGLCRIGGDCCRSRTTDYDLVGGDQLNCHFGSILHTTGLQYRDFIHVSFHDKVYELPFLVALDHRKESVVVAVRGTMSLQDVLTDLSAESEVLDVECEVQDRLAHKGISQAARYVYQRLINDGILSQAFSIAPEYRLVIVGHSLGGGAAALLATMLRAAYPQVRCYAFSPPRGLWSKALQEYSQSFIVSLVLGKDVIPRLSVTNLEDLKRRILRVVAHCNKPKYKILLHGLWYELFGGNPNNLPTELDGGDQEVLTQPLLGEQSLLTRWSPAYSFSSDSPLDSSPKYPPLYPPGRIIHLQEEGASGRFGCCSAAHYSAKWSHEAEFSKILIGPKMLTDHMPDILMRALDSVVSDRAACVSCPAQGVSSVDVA
# DDE Tn6 FP inh: inhibitors of Tn6 peptide binding to human fibrin DD(E); inhibition, % at 8.3 µM; hit rate 0.21% among 370,000; AID 720509; P02675; Fibrin DD(E) TRITC-Tn6 fluorescence polarization displacement;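 active = inhibition above a per-campaign cutoff: mean of compounds within control limits plus 3 SD, cut at about 15% in these data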;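 note: 0% = median of all compound wells on the plate and 100% = blocking peptide control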
# DDE Tn6 FP ctr: counter-screen for inhibitors of Tn6 peptide binding to fibrin DD(E); shares compounds with DDE Tn6 FP inh; TRITC-Tn6 fluorescence polarization displacement; 0% = median of compound wells, not DMSO; inhibition, % at 8.3 µM; hit rate 2% among 680;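 active = inhibition above the mean of test compounds lying between the control limits plus 3 SD of those, cut at about 14% in these data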;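 note: 0% = median of compound wells and 100% = wells with Aha-Tn7 blocking peptide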
# Tn6 DDE conf: DD(E)-Tn6 binding inhibition, FP confirmation. hit rate 10% among 680. FP displacement of TRITC-Tn6 peptide from DD(E); 0% = per-plate median of test wells. AID 720631. inhibition, % at 8.3 µM. shares compounds with DDE Tn6 FP inh;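 active = inhibition above the mean of compounds lying within the control limits plus 3 SD, cut at about 16% in these data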;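 note: 100% = high control wells holding a competing inhibitor peptide at 10 µM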
# Numbers without * were called inactive; · = not tested or not shown.
SMILES,MT1-MMP act inh,DDE Tn7 FP inh,H9c2 TAG inh,Cardio protect,DAGLB inhibitor,DDE Tn6 FP inh,DDE Tn6 FP ctr,Tn6 DDE conf
CCCc1c(C)c2cc(C)ccc2[nH]c1=O,7,1,8,2,2,18*,-1,-5
COCCn1nnnc1C(C(C)C)N(Cc1ccccc1)Cc1cc2cc(OC)ccc2[nH]c1=O (centres undefined),2,-4,-9,42,4,3,·,·
C=CCN1C(=O)[C@@H](CC(=O)NCCCOCCCC)[C@]2(C(=O)OC)CCCCC=C12,·,0,·,·,·,-3,·,·
COc1ccc(NC(=S)NCc2ccc3c(c2)cc(C)n3C)cc1,13,0,16,-9,3,1,·,·
CCC1(C)CC(CCN(Cc2ccco2)C(C)=O)(c2ccccc2)CCO1 (centres undefined),-5,-1,·,-1,-4,17*,4,3
COc1cccc(CN(C)CC(=O)NC(=O)NCc2ccco2)c1,4,-5,-11,7,-1,18*,-3,-2
CN(Cc1ccccc1)C(=O)C(=O)c1c[nH]c2ccccc12,-3,7,-16,0,-3,0,·,·
COc1ccc(S(=O)(=O)NCc2ccc3c(c2)cc(C)n3C)cc1,46,0,2,-2,12,51*,-4,-7
CN(C)c1ccc(/C=C/C=C2/SC(=S)N(c3ccccc3)C2=O)cc1,-13,-2,·,-16,9,31*,7,59*
Cc1ccc(Cl)cc1NC(=O)COC(=O)Cn1cnc2c1c(=O)n(C)c(=O)n2C,6,1,-67,2,-1,17*,10,5
CCN1C=C(C(=O)OC)C(c2cccc(OC)c2OC)C(C(=O)OC)=C1,1,12,25,0,0,17*,4,1
O=C(Oc1ccc(N(Cc2cccs2)C2=NS(=O)(=O)c3ccccc32)cc1)c1ccc(Cl)cc1,0,7,-17,7,1,17*,9,3
O=C(c1cc2ccccc2o1)N1CCCC1,0,2,-10,-2,-2,17*,2,4
O=C(N[C@H]1C[C@@H]2O[C@@H](CO)CC[C@@H]2O[C@@H]1CCc1ccc(-c2cccnc2)cc1)c1cccc(F)c1,·,1,·,·,·,0,·,·
C=CCN1C(=O)[C@@H](CC(=O)NCCCC)[C@]2(C(=O)OC)CCCCC=C12,·,-5,·,·,·,-3,·,·
CC1(C)Cc2c(c(N3CCOCC3)nc3sc(-c4ccc(C(=O)O)o4)c(N)c23)CO1,-7,4,22,25,2,1,·,·
CC(C)(C)NC(=O)C[C@H]1C[C@H](C(=O)N2CCOCC2)[C@@]2(CCC3CCCC3)c3[nH]c4cc(-c5ccco5)ccc4c3CCN2C1=O,·,·,44,-4,3,·,·,·
COc1cc(OC)c2ccc(=O)oc2c1C(CCN1CCCC(C)C1)c1ccc2c(c1)OCO2 (centres undefined),2,-5,42,17,-1,3,·,·
COC(=O)[C@]12C=CCN1[C@@H](c1ccc(Cl)cc1)c1c(c3ccccc3n1S(=O)(=O)c1ccc(C)cc1)C2,·,-7,·,·,·,28*,2,3
COc1cccc(NC(=O)CN2C(=O)NC3(CCCCCC3)C2=O)c1,4,5,3,-5,1,15*,5,-1
O=S(=O)(c1ccc(Cl)cc1)N1c2ccccc2Oc2nc3ccccc3nc21,-3,0,-12,8,-4,3,·,·
CCN(CC)C(=O)CC[C@@H]1CC[C@]2(CCCN(Cc3ccc(Cl)cc3)C2)O1,·,-1,·,·,·,3,·,·
